ChEMBL document CHEMBL1124783, “Synthesis and structure-activity relationships of 6-substituted 2',3'-dideoxypurine nucleosides as potential anti-human immunodeficiency virus agents” (J Med Chem, 1990)
pEC50, pIC50: −log10 of the molar value.

Key:
[1] = The antiviral activity against HIV-1 in human peripheral blood mononuclear (PBM) cells expressed as median effective concentration; type: functional; conditions: read-out: ED50 (the source's name)
Outline: (§1)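 PHA-stimulated human PBM cells infected with HIV-1 strain LAV-1 (about 63 000 dpm RT activity per 10^7 cells/10 mL medium), then drug added to duplicate or triplicate cultures. Incubated at 37 °C in 5% CO2 for 6 days. Supernatant RT activity measured on pelleted virus with (rA)n·(dT)12-18 template-primer, expressed as dpm/mL. EC50 taken from median-effect plot of dose-effect data.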

[2] = The antiviral activity against HIV-1 in human peripheral blood mononuclear (PBM) cells expressed as inhibitory concentration; type: functional; outline: as §1

Structure (SMILES) | pEC50 [1] | pIC50 [2]
OCC1CCC(n2cnc3c(S)ncnc32)O1 (centres undefined) | 4.27 | < 4.00
Nc1ncnc2c1ncn2[C@H]1CC[C@@H](CO)O1 | 6.21 | < 4.00
CN(C)c1ncnc2c1ncn2C1CCC(CO)O1 (centres undefined) | 5.64 | < 4.00
CNc1ncnc2c1ncn2C1CCC(CO)O1 (centres undefined) | 6.59 | < 4.00
CSc1ncnc2c1ncn2C1CCC(CO)O1 (centres undefined) | 5.44 | < 4.00
OC[C@@H]1CC[C@H](n2cnc3c(Cl)ncnc32)O1 | 5.68 | < 4.00
OC[C@@H]1CC[C@H](n2cnc3cncnc32)O1 | < 4.00 | < 4.00
CNc1ncnc2c1ncn2C1OC(CO)CC1F (centres undefined) | 5.37 | < 4.00
CCNc1ncnc2c1ncn2C1CCC(CO)O1 (centres undefined) | 5.28 | < 4.00
OCC1CCC(n2cnc3c(NCc4ccccc4)ncnc32)O1 (centres undefined) | < 4.00 | 5.00
Nc1nc(O)c2ncn([C@H]3CC[C@@H](CO)O3)c2n1 | 6.06 | < 4.00
O=c1[nH]cnc2c1ncn2[C@H]1CC[C@@H](CO)O1 [DIDANOSINE] | 5.26 | < 4.00
